In ChEMBL document CHEMBL5154895, “Mechanistic Studies and In Vivo Efficacy of an Oxadiazole-Containing Antibiotic” (J Med Chem, 2022):
Values after ≈ are worked out from the molar mass of the structure shown. Active and inactive are the calls of the source. The calls are words filed in the database; no cut-off is given here.

Tests used:
Staphylococcus aureus [1] = test: Upregulation of CHAP domain-containing protein expression in Staphylococcus aureus measured after 2 hrs by LC-MS/MS analysis; type: functional
Outline: (§1)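 S. aureus ATCC 25923 at OD600 0.6 exposed to compound or DMSO control for 2 h at 37°C, normalized to OD600 1.1 and PBS-washed. Cells were pressure-cycling lysed in 100 mM ammonium bicarbonate, and 50 μg protein was acetone-precipitated, reduced and alkylated, then Trypsin/Lys-C digested and C18-desalted. About 1 μg peptides went to LC-MS/MS. Label-free quantitation kept proteins present in all 3 samples, filtered at p <0.05.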

Staphylococcus aureus [2] = test: Downregulation of glycero-phosphodiester phosphodiesterase protein expression in Staphylococcus aureus measured after 2 hrs by LC-MS/MS analysis; type: functional
Outline: (§2)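 S. aureus ATCC 25923 at OD600 0.6 was treated with compound or DMSO for 2 h at 37 °C, normalised to OD600 1.1, and washed in PBS. Cells were pressure-lysed in 100 mM ammonium bicarbonate, then acetone-precipitated, reduced with DTT, alkylated with iodoacetamide, and digested with trypsin/Lys-C. Peptides were desalted and run on LC-MS/MS. Label-free quantitation used proteins present in all 3 samples, filtered at p<0.05 against DMSO.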

Staphylococcus aureus [3] = test: Downregulation of molybdenum ABC transporter ATP-binding protein expression in Staphylococcus aureus measured after 2 hrs by LC-MS/MS analysis; type: functional; outline: as §1
Staphylococcus aureus [4] = test: Downregulation of holo-ACP synthase protein expression in Staphylococcus aureus measured after 2 hrs by LC-MS/MS analysis; type: functional; outline: as §2
Enterococcus faecalis = test: Antibacterial activity against vancomycin-resistant Enterococcus faecalis ATCC 51299 assessed as inhibition of bacterial growth incubated for 18 to 20 hrs by broth microdilution method; type: functional; settings: time 18-20 hrs
Outline: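 Broth microdilution per CLSI. Enterococci were diluted to about 5×10^5 CFU/mL in TSB and incubated aerobically with serial dilutions of agent at 37 °C for 18–20 h. MIC was read visually as the lowest concentration with no visible growth.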

Staphylococcus aureus [5] = test: Antibacterial activity against vancomycin-resistant Staphylococcus aureus 12 assessed as inhibition of bacterial growth incubated for 18 to 20 hrs by broth microdilution method; type: functional; settings: time 18-20 hrs
Outline: (§3)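 Broth microdilution per CLSI. Inoculum was set to 0.5 McFarland and diluted in CAMHB to about 5×10^5 CFU/mL. Serial dilutions of agent were incubated aerobically at 37 °C for 18–20 h. MIC was read visually as the lowest concentration with complete growth inhibition.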

Mus musculus [6] = test: Acceleration of wound healing in methicillin-resistant Staphylococcus aureus USA300 infected Balb/c mouse model assessed as reduction in IL-1beta level in skin wounds administered topically twice daily 2 days post infection and measured after 5 days post compound treatment; type: functional, organism-based; settings: time 5.0 day
Outline: (§4)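 Mice had two 6-mm dorsal excisional wounds, each infected with 20 μL of 4.2×10^9 CFU/mL MRSA USA300 and covered with Tegaderm. Treatment began 2 days after infection (n=5 per group): 2% compound in petroleum jelly applied topically twice daily for 5 days. Right-wound homogenates in PBS were centrifuged, supernatants pooled per group, and protein normalised by BCA. Cytokines were measured by mouse cytokine array (pg/mL).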

Staphylococcus aureus [7] = test: Upregulation of thiol reductase thioredoxin expression in Staphylococcus aureus measured after 2 hrs by LC-MS/MS analysis; type: functional; outline: as §1
Staphylococcus aureus [8] = test: Downregulation of EsaA protein expression in Staphylococcus aureus assessed as log2 of fold change in protein level measured after 2 hrs by LC-MS/MS analysis relative to control; type: functional; outline: as §2
Staphylococcus aureus [9] = test: Antibacterial activity against vancomycin-resistant Staphylococcus aureus 10 assessed as inhibition of bacterial growth incubated for 18 to 20 hrs by broth microdilution method; type: functional; settings: time 18-20 hrs; outline: as §3
Staphylococcus aureus [10] = test: Downregulation of MtaB protein expression in Staphylococcus aureus assessed as log2 of fold change in protein level measured after 2 hrs by LC-MS/MS analysis relative to control; type: functional; outline: as §2
[11] = In vivo antibacterial activity against methicillin-resistant Staphylococcus aureus USA300 infected in Balb/c mouse model assessed as reduction in bacterial infection in skin wounds administered topically twice daily 2 days post infection and measured after 5 days post compound treatment by CFU counting; set-up: scale not given: the % may be the effect or the level left; settings: time 5 day
Staphylococcus aureus [12] = test: Antibacterial activity against methicillin-resistant Staphylococcus aureus NRS384 assessed as inhibition of bacterial growth incubated for 18 to 20 hrs by broth microdilution method; type: functional; settings: time 18-20 hrs; outline: as §3
Staphylococcus aureus [13] = test: Downregulation of ortho-poxovirus protein expression in Staphylococcus aureus measured after 2 hrs by LC-MS/MS analysis; type: functional; outline: as §1
Mus musculus [14] = test: Acceleration of wound healing in methicillin-resistant Staphylococcus aureus USA300 infected in Balb/c mouse model assessed as reduction in pro-inflammatory cytokines level in skin wounds administered topically twice daily 2 days post infection and measured after 5 days post compound treatment; type: functional, organism-based; settings: time 5.0 day; outline: as §4
Staphylococcus aureus [15] = test: Downregulation of aureolysin protein expression in Staphylococcus aureus measured after 2 hrs by LC-MS/MS analysis; type: functional; outline: as §2
Staphylococcus aureus [16] = test: Downregulation of SarR protein expression in Staphylococcus aureus assessed as log2 of fold change in protein level measured after 2 hrs by LC-MS/MS analysis relative to control; type: functional; outline: as §2
Mus musculus [17] = test: Acceleration of wound healing in methicillin-resistant Staphylococcus aureus USA300 infected Balb/c mouse model assessed as reduction in TNF-alpha level in skin wounds administered topically twice daily 2 days post infection and measured after 5 days post compound treatment; type: functional, organism-based; settings: time 5.0 day; outline: as §4
Staphylococcus aureus [18] = test: Antibacterial activity against methicillin-sensitive Staphylococcus aureus NRS 107 assessed as inhibition of bacterial growth incubated for 18 to 20 hrs by broth microdilution method; type: functional; settings: time 18-20 hrs; outline: as §3
Staphylococcus aureus [19] = test: Downregulation of IlvA protein expression in Staphylococcus aureus assessed as log2 of fold change in protein level measured after 2 hrs by LC-MS/MS analysis relative to control; type: functional; outline: as §2
Staphylococcus aureus [20] = test: Upregulation of DefA protein expression in Staphylococcus aureus assessed as log2 of fold change in protein level measured after 2 hrs by LC-MS/MS analysis relative to control; type: functional; outline: as §1
Staphylococcus aureus [21] = test: Downregulation of CDP-diacylglycerol-glycerol-3-phosphate-3-phosphatidyltransferase protein expression in Staphylococcus aureus measured after 2 hrs by LC-MS/MS analysis; type: functional; outline: as §2
Staphylococcus aureus [22] = test: Downregulation of threonine synthase protein expression in Staphylococcus aureus measured after 2 hrs by LC-MS/MS analysis; type: functional; outline: as §1
Staphylococcus aureus [23] = test: Upregulation of heme uptake system protein IsdE expression in Staphylococcus aureus measured after 2 hrs by LC-MS/MS analysis; type: functional; outline: as §1
Staphylococcus aureus [24] = test: Antibacterial activity against methicillin-resistant Staphylococcus aureus NRS123 assessed as inhibition of bacterial growth incubated for 18 to 20 hrs by broth microdilution method; type: functional; settings: time 18-20 hrs; outline: as §3
Staphylococcus aureus [25] = test: Downregulation of site-specific integrase protein expression in Staphylococcus aureus measured after 2 hrs by LC-MS/MS analysis; type: functional; outline: as §1
Staphylococcus aureus [26] = test: Upregulation of ribonuclease HIII expression in Staphylococcus aureus measured after 2 hrs by LC-MS/MS analysis; type: functional; outline: as §1
Staphylococcus aureus [27] = test: Downregulation of oxidoreductase protein expression in Staphylococcus aureus measured after 2 hrs by LC-MS/MS analysis; type: functional; outline: as §1
Staphylococcus aureus [28] = test: Antibacterial activity against methicillin-resistant Staphylococcus aureus NRS119 assessed as inhibition of bacterial growth incubated for 18 to 20 hrs by broth microdilution method; type: functional; settings: time 18-20 hrs; outline: as §3
Staphylococcus aureus [29] = test: Downregulation of DNA-binding response regulator protein expression in Staphylococcus aureus measured after 2 hrs by LC-MS/MS analysis; type: functional; outline: as §2

Q: Which Activity (Staphylococcus aureus [1]) does the source give for `CC1CC(C)CN(S(=O)(=O)c2ccc(C(=O)Nc3nnc(-c4ccc(C(F)(F)F)cc4)o3)cc2)C1` (stereo not given) here?
A: Active

Q: And the Activity (Staphylococcus aureus [2])?
A: Active

Q: And the Activity (Staphylococcus aureus [3])?
A: Active

Q: What about the Activity (Staphylococcus aureus [4]) of the same compound?
A: Active

Q: What about the MIC (Enterococcus faecalis) of the same compound?
A: 0.25 µg/mL (≈ 0.492 µM)

Q: What about the MIC (Staphylococcus aureus [5]) of the same compound?
A: 0.25 µg/mL (≈ 0.492 µM)

Q: And the Activity (Mus musculus [6])?
A: Active

Q: And the Activity (Staphylococcus aureus [7])?
A: Active

Q: What about the log2FC (Staphylococcus aureus [8]) of the same compound?
A: -2

Q: And the MIC (Staphylococcus aureus [9])?
A: 0.25 µg/mL (≈ 0.492 µM)

Q: And the log2FC (Staphylococcus aureus [10])?
A: -2

Q: What about the Activity [11] of the same compound?
A: 93.8%

Q: What about the MIC (Staphylococcus aureus [12]) of the same compound?
A: 0.25 µg/mL (≈ 0.492 µM)

Q: And the Activity (Staphylococcus aureus [13])?
A: Active

Q: What about the Activity (Mus musculus [14]) of the same compound?
A: Active

Q: And the Activity (Staphylococcus aureus [15])?
A: Active

Q: What about the log2FC (Staphylococcus aureus [16]) of the same compound?
A: -2

Q: What about the Activity (Mus musculus [17]) of the same compound?
A: Active

Q: What about the MIC (Staphylococcus aureus [18]) of the same compound?
A: 0.25 µg/mL (≈ 0.492 µM)

Q: What about the log2FC (Staphylococcus aureus [19]) of the same compound?
A: -2

Q: And the log2FC (Staphylococcus aureus [20])?
A: 2

Q: What about the Activity (Staphylococcus aureus [21]) of the same compound?
A: Active

Q: And the Activity (Staphylococcus aureus [22])?
A: Active

Q: What about the Activity (Staphylococcus aureus [23]) of the same compound?
A: Active

Q: And the MIC (Staphylococcus aureus [24])?
A: 0.25 µg/mL (≈ 0.492 µM)

Q: What about the Activity (Staphylococcus aureus [25]) of the same compound?
A: Active

Q: And the Activity (Staphylococcus aureus [26])?
A: Active

Q: What about the Activity (Staphylococcus aureus [27]) of the same compound?
A: Active

Q: And the MIC (Staphylococcus aureus [28])?
A: 0.25 µg/mL (≈ 0.492 µM)

Q: And the Activity (Staphylococcus aureus [29])?
A: Active
